Assay outcomes from PubChem.
Rows were chosen to be rich in hits. Some 3.1% of all compounds tested hit in one or more screens of this group.
GalR3 antagonist: human GalR3 antagonism. O60755. HEK293 GalR3-CNG cAMP membrane potential fluorescence; galR3 body fused to GalR1 C-terminus. inhibition, % at 3 µM. hit rate 0.44% among 360,000;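 active means inhibition above the screen-wide average plus 3 SD, cut at about 13% in these data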;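 further: forskolin and galanin both at EC90 stimulate the cells; cAMP rise reported by CNG channel membrane potential dye signal; 0% = forskolin plus galanin with DMSO and 100% = forskolin alone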
Target sequence (O60755 1-299 limits assumed): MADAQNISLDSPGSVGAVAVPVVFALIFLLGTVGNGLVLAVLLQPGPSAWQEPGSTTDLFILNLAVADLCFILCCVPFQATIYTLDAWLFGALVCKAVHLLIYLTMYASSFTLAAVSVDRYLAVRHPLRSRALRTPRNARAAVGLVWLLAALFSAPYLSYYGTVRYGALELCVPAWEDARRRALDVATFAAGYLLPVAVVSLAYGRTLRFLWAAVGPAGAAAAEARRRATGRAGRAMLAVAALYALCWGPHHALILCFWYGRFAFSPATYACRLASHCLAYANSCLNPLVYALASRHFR
OX1R antag-1: human HCRTR1 antagonism; CHO/OX1R cells, Fluo-8 calcium fluorescence, orexin A; AID 434989; inhibition, % at 5 µM; hit rate 0.43% among 330,000; O43613;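 active means inhibition above its plate's threshold, mean inhibition of all tested compounds on the plate plus 3 SD, cut at about 37% in these data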;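 further: 0% = orexin A challenge wells and 100% = SB-334867-A antagonist wells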
Target sequence (O43613 whole entry, looked up): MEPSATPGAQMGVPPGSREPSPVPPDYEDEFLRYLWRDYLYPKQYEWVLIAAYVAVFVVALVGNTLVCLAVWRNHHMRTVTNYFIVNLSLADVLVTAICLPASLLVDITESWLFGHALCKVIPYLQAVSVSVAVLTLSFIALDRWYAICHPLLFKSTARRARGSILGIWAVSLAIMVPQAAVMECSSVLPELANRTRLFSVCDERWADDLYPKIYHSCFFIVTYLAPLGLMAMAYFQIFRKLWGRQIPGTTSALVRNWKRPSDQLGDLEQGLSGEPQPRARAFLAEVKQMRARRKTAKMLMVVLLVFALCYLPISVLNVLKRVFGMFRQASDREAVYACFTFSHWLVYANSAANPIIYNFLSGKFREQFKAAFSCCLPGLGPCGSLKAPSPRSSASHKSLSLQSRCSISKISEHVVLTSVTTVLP
GPR7 antag: blocks human GPR7 receptor signaling; GPR7-expressing cells, fluorescence antagonist assay; P48145; inhibition, % at 4.4 µM; hit rate 1.1% among 290,000; in the data active means inhibition above about 16%, passing the limit was not always enough;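 further: cells stimulated with the agonist NPW; 0% = agonist with vehicle and 100% = vehicle without agonist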
CHO parental Ca: counter-screen: ATP calcium response change in parental CHO cells; parental CHO-K1, ATP-induced calcium, Fluo-8 fluorescence; inhibition, % at 5.6 µM; hit rate 0.63% among 330,000;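 active means inhibition above that plate's mean sample inhibition plus 3 SD, cut at about 26% in these data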;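 further: 0% = ATP-challenged DMSO wells and 100% = DMSO wells without ATP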
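test system = CHO parental line | reagent = ATP stimulus | measured by = intracellular calcium via Fluo-8 no-wash fluorescent dye | control set = ATP and no-ATP DMSO wells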
OX1R antag-2: antagonists of human orexin 1 receptor (OX1R). O43613. OX1R-expressing cells, FRET antagonist read-out. inhibition, % at 6.6 µM. hit rate 1.8% among 330,000. AID 485270; in the data active means inhibition mostly above about 38%, no sharp cut-off; inactive means mostly below about 40%;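 further: 0% = agonist challenge alone and 100% = reference antagonist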
GPR7 antag cf: human GPR7 antagonism, confirmation assay; shares compounds with GPR7 antag; GPR7-expressing cells, calcium fluorescence antagonist mode; inhibition, % at 4.4 µM; hit rate 52% among 2,400; in the data active means inhibition above about 24%;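 further: stimulated with the GPR7 agonist NPW; 0% = agonist plus vehicle and 100% = vehicle alone without agonist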
MCHR1 antag: antagonizes human MCHR1, a GPR7 antagonist counter-screen; shares compounds with GPR7 antag; MCHR1-expressing cells, fluorescence antagonist assay; inhibition, % at 4.4 µM; hit rate 62% among 2,400; AID 2148; in the data active means inhibition above about 22%;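 further: 0% = vehicle with agonist and 100% = vehicle without agonist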
The depositor's hits bear a star; . = no result given.

SMILES	GalR3 antagonist	OX1R antag-1	GPR7 antag	CHO parental Ca	OX1R antag-2	others
CCCN(CC(=O)Nc1ccccc1C)C(=O)c1cccc(S(=O)(=O)N2CCc3ccccc3C2)c1	-2.3	-2.7	30.5*	5.5	11.7	GPR7 antag cf=27.9*;MCHR1 antag=55.0*
COc1ccc(N(C(=O)c2ccco2)C(C(=O)NC2CCCC2)c2ccc(C)cc2)c(OC)c1 (centres undefined)	-6.8	.	6.4	.	.
O=C(CNC(=O)c1ccc(Br)cc1)NCC(=O)OCC(=O)c1ccc(F)cc1	-1.2	.	-2.7	.	.
CC(C)CNS(=O)(=O)c1ccc(CCC(=O)N2CCN(c3ccc(F)cc3)CC2)cc1	-4.8	-8.9	29.9*	-13.5	30.5	GPR7 antag cf=6.5;MCHR1 antag=42.5*
CCOC(=O)C1CCN(S(=O)(=O)c2ccc(CC)cc2)CC1	-13.1	-8.3	21.1*	-8.0	9.3	GPR7 antag cf=15.6;MCHR1 antag=24.8*
Cc1c(C)n(C)c2ccc(C(=O)NCCCN3CCCC3)cc12	-2.6	-18.8	-21.9	-15.0	18.0
Cc1ccc2nc(-c3cccc(SC4CCCCC4)c3)c(NCc3ccccc3)n2c1	-6.8	16.2	.	-13.3	10.6
COCc1[nH]nc2c1C(c1ccc(F)cc1)NC2=O (centres undefined)	-3.3	.	.	.	.
CCCCCCC(=O)NC1CCCCN(C)C1=O (centres undefined)	-6.0	.	.	.	.
O=C(Nc1ccccc1N1CCN(C(=O)c2ccccc2)CC1)c1ccc([N+](=O)[O-])o1	-8.1	.	36.6*	.	.	GPR7 antag cf=33.1*;MCHR1 antag=34.9*
O=C(Cc1cccs1)N(Cc1ccco1)C1(C(=O)NC2CCCC2)CCCCC1	-6.0	-8.8	45.9*	-15.9	17.9	GPR7 antag cf=52.7*;MCHR1 antag=45.2*
CC(=O)c1ccc(S(=O)(=O)N2CCN(C(=O)CSc3ccc(C)c(C)c3)CC2)cc1	-10.0	-2.1	34.8*	3.6	16.7	GPR7 antag cf=20.2;MCHR1 antag=6.7
C#CCOCCOCCOCCNc1nc(N2CCN(C(=O)CCCCCCCCCCNC(=O)[C@H]([C@@H](C)CC)n3cc(CCCCCN)nn3)CC2)nc(N2CCN(C(=O)CCCCCCCCCCNC(=O)[C@@H]([C@H](C)O)n3cc(C)nn3)CC2)n1	.	-7.7	.	-3.8	-23.1
COc1cc(OC)cc(C(=O)Nc2cccc3c2CCCC3)c1	-9.0	6.4	32.5*	8.4	2.7	GPR7 antag cf=21.3;MCHR1 antag=15.6
CSc1ccc2c(c1)N(CCC1CCCCN1C)c1ccccc1S2 (centres undefined)	-9.0	12.2	42.5*	28.3	10.8	GPR7 antag cf=76.4*;MCHR1 antag=83.3*
Oc1ccccc1CNc1cnc2ccccc2c1	-12.2	35.0	-2.5	10.2	19.1
CC(C)CN(C(=O)CN(C)C(=O)Cc1c(F)cccc1Cl)c1c(N)n(CC(C)C)c(=O)[nH]c1=O	-9.7	.	.	.	.
CCN1C(=NCc2cccc(Cl)c2)N[C@@H](c2cccc(F)c2)C(C(=O)OC)=C1C	-11.0	-15.7	33.3*	-9.8	17.7	GPR7 antag cf=58.2*;MCHR1 antag=30.1*
C[C@H]1COc2cccc(N3CCCC3)c2S(=O)(=O)N1	-4.2	.	.	.	.
CN1OC[C@@H]2CN(CC3CCCCC3)[C@H](c3ccc(-c4ccc(C#N)cc4)cc3)C[C@@H]21	4.3	.	.	.	.
Cc1nc(SCc2nc3c(O)cccc3[nH]2)c2oc3ccccc3c2n1	6.1	-11.5	.	-11.9	25.1
COC(=O)CNC(c1ccccc1)c1cc(C)ccc1NC(=O)CNC(=O)OCc1ccccc1 (centres undefined)	-7.5	-32.5	39.0*	-27.1	30.0	GPR7 antag cf=29.1*;MCHR1 antag=17.9
CC(=O)c1ccc(N2CCN(C(=O)c3cccc(Oc4ccccc4)c3)CC2)cc1	-7.4	10.3	23.1*	11.8	18.1	GPR7 antag cf=34.1*;MCHR1 antag=53.4*
CC(Sc1nnc(-c2cccs2)n1Cc1ccccc1)C(=O)NCc1ccc2c(c1)OCO2 (centres undefined)	-8.1	-12.2	26.1*	-13.2	18.7	GPR7 antag cf=19.4;MCHR1 antag=18.6
CCC(NC(=O)c1cc(COc2ccc(OC)cc2Cl)on1)c1ccncc1 (centres undefined)	-3.0	-12.2	8.7	-14.8	4.2
SMILES	GalR3 antagonist	OX1R antag-1	GPR7 antag	CHO parental Ca	OX1R antag-2	others
O=P(OC1CCCCC1)(OC1CCCCC1)C(Nc1ccccc1)c1cccnc1 (centres undefined)	-3.4	-12.2	32.1*	-19.2	18.8	GPR7 antag cf=30.6*;MCHR1 antag=38.6*
COc1ccccc1/C=N/NC(=O)C(=O)Nc1ccccc1OC(F)(F)C(F)F	-1.4	1.2	-7.3	-9.3	50.3
CCOC(=O)c1sc(NC(=O)Nc2ccc(Cl)cc2)cc1C	-2.2	66.7*	35.3*	79.0*	86.2*	GPR7 antag cf=63.2*;MCHR1 antag=72.4*
CC(=O)c1ccc(NC(=O)c2ccccc2-c2ccccc2C(=O)O)cc1	-3.6	-12.9	26.6*	-4.1	20.6	GPR7 antag cf=0.7;MCHR1 antag=-2.4
Cc1ccc(Oc2ccccc2NC(=O)CN2C(=O)NC3(CCCC3)C2=O)cc1	0.2	-11.7	29.1*	-8.7	11.0	GPR7 antag cf=-11.2;MCHR1 antag=0.8
CCN(CC)CCCN(C(=O)c1ccco1)c1nc(-c2ccc(Cl)cc2)cs1	-15.9	-9.3	24.3*	-1.7	9.6	GPR7 antag cf=30.9*;MCHR1 antag=37.6*
CCCN(C(=O)COC(=O)CSc1ccc(C(N)=O)cc1[N+](=O)[O-])C1CCS(=O)(=O)C1 (centres undefined)	-2.6	.	.	.	.
COc1cc2[nH]c(=O)c(C(=O)NCc3ccc(C)cc3)c(O)c2cc1OC	-2.3	.	.	.	.
Cc1cc(C)c(CSc2ncc(-c3ccc([N+](=O)[O-])cc3)[nH]2)c(C)c1	-0.6	39.9*	41.6*	40.0*	91.3*	GPR7 antag cf=68.0*;MCHR1 antag=83.2*
COCCN=C1N[C@@H](c2cccc(C(F)(F)F)c2)C(C(=O)OC)=C(C)N1Cc1ccccc1	-4.9	-27.9	.	-17.3	25.6	MCHR1 antag=16.6
CCc1c(O)nc(SCC(=O)Nc2ccccc2)n(-c2ccccc2C)c1=O	-3.9	.	.	.	.
COC(=O)[C@@]12C[C@@H](CC(=O)NCCC(C)C)C(=O)N(Cc3cccc4ccccc34)C1=CCC(C)(C)C2	-5.8	.	.	.	.
O=C(Nc1nc(OCC(F)(F)F)cnc1/C=C\c1ccccc1)c1ccccc1	-5.6	.	.	.	.
OC(Cc1cccc(Br)c1)c1ncc(-c2cccc(C(F)(F)F)c2)[nH]1 (centres undefined)	-7.2	.	.	.	.
Cc1ccc(NC(=O)C2CCN(S(=O)(=O)c3ccc4c(c3)C(C)(C)C(=O)N4C)CC2)c(C)c1	4.7	-15.2	29.8*	-7.4	16.4	GPR7 antag cf=-0.8;MCHR1 antag=4.2
Cc1cc(Oc2cccnc2)ccc1NC(=O)Cc1c(C)[nH]c2ccccc12	-6.9	.	.	.	.
COc1ccc(-c2cc([N+](=O)[O-])ccc2OCC(=O)N(C)CC(=O)Nc2ccc(C)cc2)cc1	-3.2	.	.	.	.
CCC(C)c1ccc(N(C(=O)c2ccco2)C(C(=O)NC2CCCC2)c2cccnc2)cc1 (centres undefined)	-10.9	-43.8	50.8*	-28.6	18.9	GPR7 antag cf=21.6;MCHR1 antag=14.3
c1ccc(C(Cc2nc(-c3ccncc3)no2)c2ccccc2)cc1	9.6	6.0	50.5*	18.8	17.8	GPR7 antag cf=53.6*;MCHR1 antag=44.7*
CCOC(=O)Cn1c(=O)oc2cc(S(=O)(=O)Nc3ccc(F)cc3)ccc21	-3.6	22.1	25.0*	23.0*	9.8	GPR7 antag cf=41.6*;MCHR1 antag=36.8*
Cc1ccc(C(=O)NCCN2C3=NC[C@@H](Cc4ccccc4)N3C[C@H]2Cc2ccc(O)cc2)cc1Br	-5.3	-19.3	49.1*	-18.9	14.5	GPR7 antag cf=53.1*;MCHR1 antag=47.8*
CCOC(=O)C1=CCN(S(=O)(=O)c2ccc(Br)cc2)C1c1cccc(Cl)c1 (centres undefined)	-7.2	.	.	.	.
Cc1ccccc1S(=O)(=O)N1CCCc2nc(C)c(C)cc21	-6.9	.	.	.	.
CCN(Cc1ccccc1)S(=O)(=O)c1ccccc1Br	-7.3	-10.2	.	-15.2	28.5
